The source made the active and inactive calls.
Legend:
Rattus norvegicus [1] = assay: Antiarrhythmic activity in Wistar rat assessed as effect on heart beat at 10 mg/kg, iv after 1 min; format: functional
Procedure, shortened: (§1)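 Male Wistar rats (180–250 g), anaesthetised with thiopental 60 mg/kg ip. Standard lead II ECG recorded at 50 mm/s just before dosing and at 1, 5 and 15 min after. Heart rate and P–Q, Q–T and QRS intervals were read. n=6 per group, mean ± SEM, one-way ANOVA.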

Rattus norvegicus [2] = assay: Antiarrhythmic activity in Wistar rat assessed as effect on heart beat at 10 mg/kg, iv after 5 mins; format: functional; procedure, shortened: as §1
Rattus norvegicus [3] = assay: Antiarrhythmic activity in Wistar rat assessed as effect on heart beat at 10 mg/kg, iv after 15 mins; format: functional; procedure, shortened: as §1
Rattus norvegicus [4] = assay: Cardiotoxicity in Wistar rat assessed as effect on P-Q interval at 10 mg/kg, iv after 1 min; format: toxicity, organism-based; parameters: dose 10 mg/kg, route intravenous; details: in vivo; procedure, shortened: as §1
Rattus norvegicus [5] = assay: Cardiotoxicity in Wistar rat assessed as effect on P-Q interval at 10 mg/kg, iv after 5 mins; format: toxicity, organism-based; parameters: dose 10 mg/kg, route intravenous; details: in vivo; procedure, shortened: as §1
Rattus norvegicus [6] = assay: Cardiotoxicity in Wistar rat assessed as effect on P-Q interval at 10 mg/kg, iv after 15 mins; format: toxicity, organism-based; parameters: dose 10 mg/kg, route intravenous; details: in vivo, 0.25 h; procedure, shortened: as §1
Rattus norvegicus [7] = assay: Cardiotoxicity in Wistar rat assessed as effect on Q-T interval at 10 mg/kg, iv after 1 min; format: toxicity, organism-based; parameters: dose 10 mg/kg, route intravenous; details: in vivo; procedure, shortened: as §1
Rattus norvegicus [8] = assay: Cardiotoxicity in Wistar rat assessed as effect on Q-T interval at 10 mg/kg, iv after 5 mins; format: toxicity, organism-based; parameters: dose 10 mg/kg, route intravenous; details: in vivo; procedure, shortened: as §1
Rattus norvegicus [9] = assay: Cardiotoxicity in Wistar rat assessed as effect on Q-T interval at 10 mg/kg, iv after 15 mins; format: toxicity, organism-based; parameters: dose 10 mg/kg, route intravenous; details: in vivo, 0.25 h; procedure, shortened: as §1
Rattus norvegicus [10] = assay: Cardiotoxicity in Wistar rat assessed as effect on QRS interval at 10 mg/kg, iv after 1 min; format: toxicity, organism-based; parameters: dose 10 mg/kg, route intravenous; details: in vivo; procedure, shortened: as §1
Rattus norvegicus [11] = assay: Cardiotoxicity in Wistar rat assessed as effect on QRS interval at 10 mg/kg, iv after 5 mins; format: toxicity, organism-based; parameters: dose 10 mg/kg, route intravenous; details: in vivo; procedure, shortened: as §1
Rattus norvegicus [12] = assay: Cardiotoxicity in Wistar rat assessed as effect on QRS interval at 10 mg/kg, iv after 15 mins; format: toxicity, organism-based; parameters: dose 10 mg/kg, route intravenous; details: in vivo, 0.25 h; procedure, shortened: as §1
Rattus norvegicus [13] = assay: Antiarrhythmic activity in iv dosed Wistar rat assessed as protection against barium chloride-induced extrasystoles administered 15 mins prior to barium chloride-challenge; format: functional; details: Heart
Procedure, shortened: (§2)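 Szekeres model in male Wistar rats. Activity is gradual disappearance of arrhythmia with restored sinus rhythm; protection against disturbances and death scored. Groups of 6 animals.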

Rattus norvegicus [14] = assay: Antiarrhythmic activity in dosed Wistar rat assessed as protection against barium chloride-induced fibrillation administered 15 mins prior to barium chloride-challenge; format: functional; details: Heart; procedure, shortened: as §2
Rattus norvegicus [15] = assay: Antiarrhythmic activity in iv dosed barium chloride-induced Wistar rat arrhythmia model assessed as protection against mortality administered 15 mins prior to barium chloride-challenge; format: functional; details: Heart
Procedure, shortened: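 Male Wistar rats (180–250 g), groups of 6. Activity criterion: gradual disappearance of arrhythmia and restoration of sinus rhythm; protection against heart disturbances and death scored.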

Rattus norvegicus [16] = assay: Antiarrhythmic activity in Wistar rat assessed as protection against adrenaline-induced extrasystoles at 2.5 to 10 mg/kg, iv administered 15 mins prior to adrenaline-challenge; format: functional, organism-based; details: Heart
Procedure, shortened: (§3)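 Szekeres model in male Wistar rats anaesthetised with thiopental (60 mg/kg ip). Test compound given iv in water (2.5–10 mg/kg) 15 min before adrenaline 20 µg/kg iv. Scored for extrasystoles, bigeminy and mortality; activity means no premature beats and inhibited arrhythmia versus controls.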

Rattus norvegicus [17] = assay: Antiarrhythmic activity in Wistar rat assessed as protection against adrenaline-induced bigeminy at 2.5 to 10 mg/kg, iv administered 15 mins prior to adrenaline-challenge; format: functional, organism-based; details: Heart; procedure, shortened: as §3
Rattus norvegicus [18] = assay: Antiarrhythmic activity in iv dosed Wistar rat assessed as protection against adrenaline-induced arrhythmia administered 15 mins prior to adrenaline-challenge; format: functional; details: Heart; procedure, shortened: as §3
Rattus norvegicus [19] = assay: Hypotensive activity in normotensive Wistar rat assessed as decrease in systolic blood pressure at 2.5 to 10 mg/kg, iv at 1 min; format: organism-based, Artery; parameters: dose 2.5-10 mg/kg, route intravenous; details: in vivo
Procedure, shortened: (§4)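 Right carotid artery cannulated with heparin-saline-filled tubing for blood pressure recording. After 5 min stabilisation, compound injected iv into the caudal vein (2.5–10 mg/kg, 1 ml/kg). Systolic and diastolic pressure followed for 60 min. n=6 per group, mean ± SEM, one-way ANOVA.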

Rattus norvegicus [20] = assay: Hypotensive activity in normotensive Wistar rat assessed as decrease in diastolic blood pressure at 2.5 to 10 mg/kg, iv at 1 min; format: organism-based, Artery; parameters: dose 2.5-10 mg/kg, route intravenous; details: in vivo; procedure, shortened: as §4
Rattus norvegicus [21] = assay: Hypotensive activity in normotensive Wistar rat assessed as decrease in systolic blood pressure at 2.5 to 10 mg/kg, iv after 1 min measured up to 60 mins; format: organism-based, Artery; parameters: dose 2.5-10 mg/kg, route intravenous; details: in vivo; procedure, shortened: as §4
Rattus norvegicus [22] = assay: Hypotensive activity in normotensive Wistar rat assessed as decrease in diastolic blood pressure at 2.5 to 10 mg/kg, iv after 1 min measured up to 60 mins; format: organism-based, Artery; parameters: dose 2.5-10 mg/kg, route intravenous; details: in vivo; procedure, shortened: as §4

COC(=O)C(C)N1C(=O)N(CC(O)CN2CCN(c3ccccc3OC)CC2)C(c2ccccc2)(c2ccccc2)C1=O.Cl (racemic)
Activity (Rattus norvegicus [1]): 350 min⁻¹
Activity (Rattus norvegicus [2]): 363 min⁻¹
Activity (Rattus norvegicus [3]): 362 min⁻¹
Activity (Rattus norvegicus [4]): 57 ms
Activity (Rattus norvegicus [5]): 55 ms
Activity (Rattus norvegicus [6]): 57 ms
Activity (Rattus norvegicus [7]): 82 ms
Activity (Rattus norvegicus [8]): 81 ms
Activity (Rattus norvegicus [9]): 82 ms
Activity (Rattus norvegicus [10]): 16 ms
Activity (Rattus norvegicus [11]): 15 ms
Activity (Rattus norvegicus [12]): 16 ms
Activity (Rattus norvegicus [13]): inactive
Activity (Rattus norvegicus [14]): inactive
Activity (Rattus norvegicus [15]): inactive
Activity (Rattus norvegicus [16]): Active
Activity (Rattus norvegicus [17]): Active
ED50 (Rattus norvegicus [18]): 0.36 mg/kg
Activity (Rattus norvegicus [19]): Toxic
Activity (Rattus norvegicus [20]): Toxic
Activity (Rattus norvegicus [21]): Non-toxic
Activity (Rattus norvegicus [22]): Non-toxic
